Drawing on ChEMBL document CHEMBL1157729, “Structure-activity relationship and mechanism of action studies of manzamine analogues for the control of neuroinflammation and cerebral infections” (J Med Chem, 2010), this text covers Activity, IC50 and MIC for 18 compounds.

The structures appear in SMILES notation. pIC50: −log10 of the molar value. Converted amounts (≈) assume the structure as drawn.

The IC50 is the concentration that inhibits the measured activity by half. As usually defined, the MIC is the lowest concentration found to suppress growth. As a reminder, the pIC50 is the negative decadic logarithm of the IC50, by convention in mol/L.

Data set [1] deals with Vero. In words: Cytotoxicity against african green monkey Vero cells up to 4.6 ug/mL after 48 hrs by neutral red assay. The format is cell-based. As to conditions: chlorocebus sabaeus; call rule not given here. Summed up:
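Vero cells were seeded at 25,000 cells/well and incubated for 24 h, then exposed to serially diluted samples for 48 h. Viable cells were counted by Neutral Red assay, with doxorubicin as positive control. IC50 was taken from dose-response curves.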

Data set [2] has as its system Plasmodium falciparum. The data set can be described thus: Antiplasmodial activity against chloroquine-sensitive Plasmodium falciparum D6 after 72 hrs by LDH assay. The format is functional, organism-based.
The test system of data set [3] is Mycobacterium tuberculosis. In words: Antimycobacterial activity against Mycobacterium tuberculosis H37Rv. The format is functional, organism-based.
Data set [4] has as its system Candida albicans. The data set can be described thus: Antifungal activity against Candida albicans ATCC 90028. The format is functional, organism-based. Summed up: (§1)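 Broth microdilution per modified CLSI method; samples serially diluted in 20% DMSO/saline, tested in duplicate; inocula set by OD630 of suspensions in incubation broth; growth read at 630 nm before and after incubation; amphotericin B drug control.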

The subject of data set [5] is Cryptococcus neoformans. In words: Antifungal activity against Cryptococcus neoformans ATCC 90113. The format is functional, organism-based. In short, it runs like this: as §1
The subject of data set [6] is Mycobacterium intracellulare. The data set can be described thus: Antimycobacterial activity against Mycobacterium intracellular ATCC 23068. It is filed as functional, organism-based. Summed up:
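Modified Franzblau method; samples serially diluted in 20% DMSO/saline, tested in duplicate; inoculum set by OD630; fluorescence read at 544ex/590em before and after incubation; ciprofloxacin drug control.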

In data set [7] the test system is Plasmodium falciparum. In words: Antiplasmodial activity against chloroquine-resistant Plasmodium falciparum W2 after 72 hrs by LDH assay. It is filed as functional, organism-based.
Data set [8] is described as follows: Antineuroinflammatory activity in LPS-stimulated rat neonatal microglia assessed as drug level causing 50% PMA-induced LDH release preincubated 15 mins prior to PMA challenge measured after 70 mins. It is filed as functional. Summed up:
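Neonatal rat microglia (2 × 10^5/well) primed with E. coli LPS 0.3 ng/mL for 17 h at 35.9 °C, washed with HBSS, given compound (0.01–10 μM) or DMSO 15 min, then PMA 1 μM; LDH read spectrophotometrically after 70 min; LDH50 relative to Triton X-100 (0.1%) release; duplicates.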
In general terms: LDH in the medium is a marker of cell lysis.

Data set [9] is described as follows: Antineuroinflammatory activity in LPS-stimulated rat neonatal microglia assessed as inhibition of PMA-induced superoxide anion production preincubated 15 mins prior to PMA challenge measured after 70 mins. It is filed as functional, cell-based.
Data set [10] in a line: Antineuroinflammatory activity in LPS-stimulated rat neonatal microglia assessed as inhibition of PMA-induced TXB2 production preincubated 15 mins prior to PMA challenge measured after 70 mins. The format is functional, cell-based.
The mark [11] stands for this setting: Plasmodium falciparum, D6, 72 h, read-out: IC50.
The mark [12] stands for this setting: Plasmodium falciparum, W2, 72 h, read-out: IC50.

For the compound `O=C1CC[C@H]2C[C@]34CN5CCCC/C=C\CC[C@](O)(C=C(c6nccc7c6[nH]c6c(O)cccc67)[C@@H]3CC5)[C@@H]4N2CC/C1=C/c1ccc(Br)cc1`, in data set [1], the Activity result is listed as “Non-toxic”. For the same compound, the half-inhibitory concentration (IC50) result in data set [2] is “Not Active”; in data set [4], above 20 µg/mL; in data set [5] it was above 20 µg/mL; in data set [6], above 20 µg/mL; in data set [7] it was “Not Active”. In addition, the MIC in [3] is above 64 µg/mL.
For `COc1ccc(/C=C2/CCN3[C@@H](CCC2=O)C[C@]24CN5CCCC/C=C\CC[C@](O)(C=C(c6nccc7c6[nH]c6c(O)cccc67)[C@@H]2CC5)[C@H]34)cc1OC`, the Activity result in [1] is on record as “Non-toxic”. Further, the IC50 result was “Not Active” in [2]; above 20 µg/mL in data set [4]; above 20 µg/mL in data set [5]; above 20 µg/mL in data set [6]; “Not Active” in data set [7]. In [3], the MIC is above 64 µg/mL.
For the compound `[O-][N+]12CCCC/C=C\CC[C@]3(O)C=C(c4nccc5c4[nH]c4ccccc45)[C@H](CC1)[C@]1(C[C@@H]4/C=C\CCCC[N@+]4([O-])[C@H]13)C2`, the Activity result in [1] was “Non-toxic”. In addition, the IC50 in data set [4] was above 20 µg/mL; in data set [5], above 20 µg/mL; in [6] it was 10 µg/mL (≈ 17.2 µM).
Turning to `Oc1cccc2c1[nH]c1c(C3=C[C@@]4(O)CC/C=C\CCCCN5CC[C@@H]3[C@]3(C[C@@H]6CC[C@H](O)CCCN6[C@H]34)C5)nccc12`, in data set [1], the Activity entry is recorded as “Non-toxic”. In addition, the IC50 entry was “Not Active” in [2]; 15 µg/mL (≈ 25.7 µM) in [4]; 10 µg/mL (≈ 17.2 µM) in data set [5]; 1.5 µg/mL (≈ 2.57 µM) in data set [6]; “Not Active” in [7]. This compound returned an MIC in [3] of 1.7 µg/mL (≈ 2.92 µM).
The compound `CO[C@H]1/C=C/O[C@@]2(C)Oc3c(C)c(O)c4c(O)c(c(/C=N/N5CCN(C)CC5)c(O)c4c3C2=O)NC(=O)/C(C)=C\C=C\[C@H](C)[C@H](O)[C@@H](C)[C@@H](O)[C@@H](C)[C@H](OC(C)=O)[C@@H]1C` [RIFAMPIN] gave a minimum inhibitory concentration (MIC) in data set [3] of 0.09 µg/mL (≈ 0.109 µM).
With `CC[C@@]1(O)CCCN2[C@@H](CC1)C[C@]13CN4CCCC/C=C\CC[C@](O)(C=C(c5nccc6c5[nH]c5c(O)cccc56)[C@@H]1CC4)[C@H]23`, in [1], the Activity result is listed as “Non-toxic”. Further, the IC50 in data set [2] (setting [11]) is 0.077 µg/mL (≈ 0.126 µM); in data set [4] it was 2.5 µg/mL (≈ 4.09 µM); in [5] it was 6 µg/mL (≈ 9.82 µM); in data set [6], 0.25 µg/mL (≈ 0.409 µM). This compound also yielded an MIC in data set [3] of 1.9 µg/mL (≈ 3.11 µM).
Consider `CC(=O)Oc1cccc2c1[nH]c1c(C3=C/C4=C/C/C=C\CCCCN5CC[C@@H]3[C@]3(C[C@@H]6/C=C\CCCCN6[C@@H]43)C5)nccc12`, for which the 50% inhibitory concentration (IC50) in data set [2] (setting [11]) was 2.5 µg/mL (≈ 4.25 µM); in data set [4], above 20 µg/mL; in data set [5] it was above 20 µg/mL; in [6], 10 µg/mL (≈ 17 µM); in data set [7] (setting [12]), 3.8 µg/mL (≈ 6.45 µM). The MIC in data set [3] is above 64 µg/mL.
On to `N/N=C1/CCCN2[C@@H](CC1)C[C@]13CN4CCCC/C=C\CC[C@](O)(C=C(c5nccc6c5[nH]c5c(O)cccc56)[C@@H]1CC4)[C@H]23`, for which the Activity result in data set [1] is on record as “Non-toxic”. In data set [3], this compound yielded an MIC of 1.9 µg/mL (≈ 3.19 µM). Further, the IC50 was above 20 µg/mL in [4], 1 µg/mL (≈ 1.68 µM) in data set [5], 0.09 µg/mL (≈ 0.151 µM) in [6] and 0.038 µg/mL (≈ 0.0639 µM) in data set [7] (setting [12]).
With `COC(=O)CCCCn1c2ccccc2c2ccnc(C3=C[C@@]4(O)CC/C=C\CCCCN5CC[C@@H]3[C@]3(C[C@@H]6/C=C\C(=O)CCCN6[C@H]34)C5)c21`, the Activity result in [1] is reported as “Non-toxic”. The IC50 in data set [2] (setting [11]) is 2 µg/mL (≈ 2.95 µM); in data set [4], above 20 µg/mL; in data set [5], 15 µg/mL (≈ 22.2 µM); in data set [6] it was 20 µg/mL (≈ 29.5 µM); in data set [7] (setting [12]) it was 2 µg/mL (≈ 2.95 µM).
For the compound `O=CC1=C[C@@]2(O)CC/C=C\CCCCN3CC[C@@H]1[C@]1(C[C@@H]4/C=C\CCCCN4[C@H]12)C3` [IRCINAL], the Activity in data set [8] came out at 4.6 µM. Besides, the results for the pIC50 in [9] and in data set [10] were below 5.00 and 6.48, respectively.
Turning to `O=[N+]([O-])c1cccc2c1[nH]c1c(C3=C[C@@]4(O)CC/C=C\CCCCN5CC[C@@H]3[C@]3(C[C@@H]6/C=C\CCCCN6[C@H]34)C5)nccc12` [8-NITROMANZAMINE A], the Activity entry in data set [1] is “Non-toxic”. Moreover, the IC50 in data set [2] (setting [11]) was 0.31 µg/mL (≈ 0.522 µM); in [4], above 20 µg/mL; in [5], 4 µg/mL (≈ 6.74 µM); in [6] it was 0.25 µg/mL (≈ 0.421 µM); in data set [7] (setting [12]) it was 0.41 µg/mL (≈ 0.691 µM).
As for `O=C1CCCN2[C@@H](CC1)C[C@]13CN4CCCC/C=C\CC[C@](O)(C=C(c5nccc6c5[nH]c5c(O)cccc56)C1CC4)[C@H]23` (stereo partly specified) [MANZAMINE F], 15 µg/mL (≈ 25.8 µM) corresponded to half-maximal inhibition in [4] (IC50).
Regarding `O[C@]12C=C(c3nccc4c3[nH]c3ccccc34)[C@@H]3CCN(CCCC/C=C\CC1)C[C@@]31C[C@@H]3CCCCCCN3[C@H]12` [32,33-DIHYDROMANZAMINE A], the minimum inhibitory concentration (MIC) in data set [3] stood at 66 µg/mL (≈ 120 µM). The IC50 in [4] came out at 9.5 µg/mL (≈ 17.2 µM); in data set [5], 1.5 µg/mL (≈ 2.72 µM); in [6], 0.6 µg/mL (≈ 1.09 µM); in data set [7] (setting [12]), 1.8 µg/mL (≈ 3.27 µM).
As to `O=C1CC[C@H]2C[C@]34CN5CCCC/C=C\CC[C@](O)(C=C(c6nccc7c6[nH]c6c(O)cccc67)[C@@H]3CC5)[C@@H]4N2CC/C1=C/c1ccc([N+](=O)[O-])cc1`, in data set [1], the Activity entry is on record as “Non-toxic”. The IC50 entry in [2] was “Not Active”; in data set [4], above 20 µg/mL; in [5], above 20 µg/mL; in [6] it was above 20 µg/mL; in data set [7], “Not Active”. This compound returned an MIC in data set [3] above 64 µg/mL.
On to `CCCCCCCCCCCCn1c2ccccc2c2ccnc(C3=C[C@@]4(O)CC/C=C\CCCCN5CC[C@@H]3[C@]3(C[C@@H]6/C=C\CCCCN6[C@H]34)C5)c21`, for which the Activity entry in data set [1] was “Non-toxic”. Also, the IC50 result in data set [2] is “Not Active”; in [4], above 20 µg/mL; in [5], above 20 µg/mL; in [6], above 20 µg/mL; in data set [7], “Not Active”.
With `C1=C(c2nccc3c2[nH]c2ccccc23)[C@@H]2CCN3CCCC/C=C\C/C=C/1[C@@H]1N4CCCC/C=C\[C@H]4C[C@@]12C3` [DEHYDROMANZAMINE A], the IC50 came out at 0.12 µg/mL (≈ 0.226 µM) in data set [2] (setting [11]); 9.5 µg/mL (≈ 17.9 µM) in data set [4]; 4.5 µg/mL (≈ 8.48 µM) in [5]; 0.4 µg/mL (≈ 0.754 µM) in data set [6]; 2.2 µg/mL (≈ 4.14 µM) in [7] (setting [12]). It took 46 µg/mL (≈ 86.7 µM) to inhibit growth in data set [3] (MIC).
In the case of `O=C1CC[C@H]2C[C@]34CN5CCCC/C=C\CC[C@](O)(C=C(c6nccc7c6[nH]c6c(O)cccc67)[C@@H]3CC5)[C@@H]4N2CC/C1=C/c1ccc(F)cc1`, in data set [1], the Activity entry is “Non-toxic”. Moreover, the IC50 result is “Not Active” in [2]; above 20 µg/mL in data set [4]; above 20 µg/mL in data set [5]; above 20 µg/mL in data set [6]; “Not Active” in [7].
The compound `C[C@@H]1[C@H](O)[C@@H](C)/C=C/C=C/C=C/C=C/C=C/C=C/C=C/[C@H](O[C@@H]2O[C@H](C)[C@@H](O)[C@H](N)[C@@H]2O)C[C@@H]2O[C@](O)(C[C@@H](O)C[C@@H](O)[C@H](O)CC[C@@H](O)C[C@@H](O)CC(=O)O[C@H]1C)C[C@H](O)[C@H]2C(=O)O` [AMPHOTERICIN B] gave an IC50 in [4] of 0.2 µg/mL (≈ 0.216 µM).
